Laboratory results taken from ChEMBL document CHEMBL1157793, “Synthesis and antitumor activity of 1,5-disubstituted 1,2,4-triazoles as cis-restricted combretastatin analogues” (J Med Chem, 2010).
Active and inactive are the calls of the source. The rule behind the calls is not given here.

Columns and labels:
HeLa [1] = assay: Cell cycle arrest in human HeLa cells assessed as decrease in accumulation of cells at S phase at 7 to 250 nM after 24 hrs by propidium iodide staining-based flow cytometry; type: functional
How it was run: (§1)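 5×10^5 exponentially growing cells treated with compound (7–250 nM range for 24 h; 30 nM for 24 and 48 h), collected, fixed in ice-cold 70% ethanol, lysed with buffer containing RNase A and 0.1% Triton X-100, PI-stained, and DNA content analysed by flow cytometry; phase distribution from DNA histograms. Mean ± SEM of three independent experiments.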

HeLa [2] = assay: Antiproliferative activity against human HeLa cells after 72 hrs by MTT assay; type: functional, cell-based
Bos taurus [3] = species: Bos taurus; assay: Displacement of [3H]colchicine from bovine tubulin at 1 uM
How it was run: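 [3H]Colchicine binding inhibition measured with reaction mixtures of 1 µM tubulin, 5 µM [3H]colchicine and 1 µM test compound.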

Gallus gallus = species: Gallus gallus; assay: Inhibition of vascular sprouts in chick embryo aorta assessed as vascular disruption at 10 uM after 30 mins by microscopy; type: functional, tissue-based
How it was run: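 Aortic arches from day-14 chick embryos sliced, embedded in Matrigel with complete medium; endothelial sprouts formed over 24–48 h. Compound added at various concentrations and vascular channels imaged before and 30 min after addition.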

HUVEC [4] = assay: Induction of apoptosis in HUVEC expressing GFP assessed as decrease in GFP-positive cell area at 0.5 uM to 10 uM after 30 mins by confocal microscopy; design: scale not given: the % may be the effect or the level left
HUVEC [5] = assay: Induction of apoptosis in HUVEC expressing GFP assessed as formation of membrane blebs at 0.5 uM to 10 uM after 30 mins by confocal microscopy; details: Homo sapiens
Jurkat [6] = assay: Induction of apoptosis in human Jurkat cells assessed as depolarization of mitochondrial membrane potential measured as annexin-V positive cells at 50 nM after 48 hrs by annexin-V-FITC and propidium iodide staining based flow cytometry (reference value: 3.0%); type: functional
Jurkat [7] = assay: Induction of apoptosis in human Jurkat cells assessed as decrease in Bcl2 expression at 50 nM after 24 to 72 hrs by immunoblot method; type: functional, cell-based
How it was run: (§2)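 Jurkat cells given 50 nM compound for varying times, washed in cold PBS, lysed on ice 30 min, cleared at 15000g, 4 °C; 20 µg protein run on 7.5–15% SDS-PAGE, blotted to PVDF, probed 2 h at room temperature with rabbit anti-PARP or anti-Bcl-2 (1:1000), peroxidase secondary, ECL detection; β-actin reprobe as loading control.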

Jurkat [8] = assay: Induction of apoptosis in human Jurkat cells assessed as increase in ROS production at 50 nM by HE staining based flow cytometry; type: functional, cell-based; details: TDE = time-dependent effect
How it was run: (§3)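 After 24, 48, 72 h with 50 nM compound, Jurkat cells resuspended in HBSS with 2.5 µM HE or 0.1 µM H2DCFDA, 30 min at 37 °C, washed, and read by flow cytometry (excitation 488 nm; emission 585 nm HE, 530 nm DCF). Mean ± SEM of three independent experiments.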

Jurkat [9] = assay: Cell cycle arrest in human Jurkat cells assessed as accumulation of cells at SubG1 phase at 7 to 250 nM after 24 hrs by propidium iodide staining-based flow cytometry; type: functional; how it was run: as §1
Jurkat [10] = assay: Induction of apoptosis in human Jurkat cells assessed as increase in annexin-V positive cells after 24 to 72 hrs by annexin-V-FITC and propidium iodide staining based flow cytometry; type: functional, cell-based
A549 = assay: Antiproliferative activity against human A549 cells after 72 hrs by MTT assay; type: functional, cell-based; details: A549, 72 h
Jurkat [11] = assay: Antiproliferative activity against human Jurkat cells after 72 hrs by MTT assay; type: functional, cell-based
How it was run: (§4)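 Cells seeded at 8×10^3 per well (Jurkat, HL-60, K562 in RPMI-1640; MCF7, A549, HeLa in DMEM; all with 10% FBS, penicillin/streptomycin), incubated 18 h at 37 °C, 5% CO2, then exposed to compound at varying concentrations in complete medium for 72 h.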

[12] = Inhibition of bovine brain tubulin polymerization after 20 mins by turbidimetry; design: species or system Bos taurus
How it was run: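 Bovine brain tubulin (10 µM) preincubated with varying compound concentrations in glutamate buffer at 30 °C, chilled to 0 °C, 0.4 mM GTP added, then warmed to 30 °C in spectrophotometer; assembly followed by turbidity at 350 nm.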

MCF7 = assay: Antiproliferative activity against human MCF7 cells after 72 hrs by MTT assay; type: functional, cell-based; details: MCF7, 72 h
Jurkat [13] = assay: Induction of apoptosis in human Jurkat cells assessed as activation of caspase-3 at 50 nM by flow cytometry; type: functional, cell-based; details: TDE = time-dependent effect
How it was run: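 Jurkat cells exposed to 50 nM compound for 24, 48 and 72 h, fixed in Cytofix buffer 20 min, washed in Perm/Wash, stained 30 min with FITC-conjugated anti-human active caspase-3 fragment antibody; percentage of positive cells by flow cytometry, mean ± SEM of three experiments.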

Jurkat [14] = assay: Induction of apoptosis in human Jurkat cells assessed as increase in ROS production at 50 nM by H2DCFDA staining based flow cytometry; type: functional, cell-based; details: TDE = time-dependent effect; how it was run: as §3
HL-60 = assay: Antiproliferative activity against human HL60 cells after 72 hrs by MTT assay; type: functional, cell-based; details: HL-60, 72 h
Bos taurus [15] = species: Bos taurus; assay: Ratio of IC50 for comberestastatin-A4 to IC50 for drug for inhibition of bovine brain tubulin polymerization after 20 mins by turbidimetry
Jurkat [16] = assay: Cell cycle arrest in human Jurkat cells by accumulation of cells at G2/M phase at 7 to 250 nM after by propidium iodide staining-based flow cytometry; type: functional; details: TDE = time-dependent effect; how it was run: as §1
Jurkat [17] = assay: Induction of apoptosis in human Jurkat cells assessed as depolarization of mitochondrial membrane potential measured as annexin-V positive cells at 50 nM after 72 hrs by annexin-V-FITC and propidium iodide staining based flow cytometry (reference value: 3.0%); type: functional
HeLa [18] = assay: Cell cycle arrest in human HeLa cells assessed as decrease in accumulation of cells at G1 phase at 7 to 250 nM after 24 hrs by propidium iodide staining-based flow cytometry; type: functional; how it was run: as §1
HeLa [19] = assay: Cell cycle arrest in human HeLa cells assessed as increase in accumulation of cells at G2/M phase after 24 hrs by propidium iodide staining-based flow cytometry; type: functional; how it was run: as §1
Jurkat [20] = assay: Induction of apoptosis in human Jurkat cells assessed as depolarization of mitochondrial membrane potential measured as annexin-V positive cells at 50 nM after 24 hrs by annexin-V-FITC and propidium iodide staining based flow cytometry (reference value: 3.0%); type: functional
HeLa [21] = assay: Cell cycle arrest in human HeLa cells by accumulation of cells at G2/M phase at 30 nM after 48 hrs by propidium iodide staining-based flow cytometry (reference value: 12%)
Jurkat [22] = assay: Induction of apoptosis in human Jurkat cells assessed as increase in PARP cleavage at 50 nM after 24 hrs by immunoblot method; type: functional, cell-based; how it was run: as §2
Jurkat [23] = assay: Cell cycle arrest in human Jurkat cells assessed as increase in accumulation of cells at G2/M phase at 7 to 250 nM after 24 hrs by propidium iodide staining-based flow cytometry; type: functional; how it was run: as §1
K562 = assay: Antiproliferative activity against human K562 cells after 72 hrs by MTT assay; type: functional, cell-based; details: K562, 72 h; how it was run: as §4

Compound	Activity (HeLa [1])	IC50 (HeLa [2]) [nM]	Activity (Bos taurus [3]) [%]	Activity (Jurkat [6])	Activity (Jurkat [7])	Activity (Jurkat [8])	Activity (Jurkat [9])	Activity (Jurkat [10])	IC50 (A549) [nM]	IC50 (Jurkat [11]) [nM]	IC50 [12] [nM]	IC50 (MCF7) [nM]	Activity (Jurkat [13])	Activity (Jurkat [14])	IC50 (HL-60) [nM]	Activity (Jurkat [16])	Activity (Jurkat [17])	Activity (HeLa [18])	Activity (HeLa [19])	Activity (Jurkat [20])	other results
CCOc1ccc(-c2ncnn2-c2cc(OC)c(OC)c(OC)c2)cc1	Active	15	86	28.4%	Active	tde	Active	Active	100	5	760	50	tde	tde	20	tde	44.5%	Active	Dose-dependent effect	14.4%	Activity (Gallus gallus): Active; Activity (HUVEC [4]): 30%; Activity (HUVEC [5]): Active; Ratio IC50 (Bos taurus [15]): 2; Activity (HeLa [21]): 70%; Activity (Jurkat [22]): Active; Activity (Jurkat [23]): Active
CCOc1ccc(-c2ncnn2-c2cc(OC)c(OC)c(OC)c2)cc1Cl	Active	6	75	Active	Active	tde	Active	Active	10	3	1500	17	tde	tde	3	tde	Active	Active	Dose-dependent effect	Active	IC50 (K562): 20 nM; Activity (HeLa [21]): 70%; Activity (Jurkat [22]): Active; Activity (Jurkat [23]): Active
